In paper PMC12552610 (Nature Communications, 2025):

Biological target: Aβ (AD brain homogenates) (Homo sapiens, UniProt P05067)
Assay: Competition of PiB against [3H]ACI-Aβ ref on AD brain homogenates
Assay type: binding
Method in brief: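 Insoluble AD brain fraction prepared by high-salt, Triton X-100 and sucrose ultracentrifugation steps. Competitor serially diluted from 2000 nM to 0.14 nM against tritiated Aβ reference ligand at 15 nM. Run in 50 mM Tris pH 7.5, 0.9% NaCl, 0.1% BSA for 2 h at RT, in duplicate. Samples vacuum-filtered on GF/C, washed five times with ice-cold Tris, then scintillation-counted.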

Sequence of Aβ (AD brain homogenates) (P05067 672-713): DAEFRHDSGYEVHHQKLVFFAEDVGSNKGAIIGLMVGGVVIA

`CNc1ccc(-c2nc3ccc(O)cc3s2)cc1` [Pittsburg compound B, 2-(4-(Methylamino)phenyl)benzo[d]thiazol-6-ol] was tested. Which “displacement of Aβ ref cmpd” value did it give?
Its value is “can be displaced by it”.
